Results reported in ChEMBL document CHEMBL1156524, “Profiling the enzymatic properties and inhibition of human complement factor B” (J Biol Chem, 2007).
pIC50: −log10 of the molar value. The source made the active and inactive calls. The rule behind the calls is not given here. Residues, ends and D or L forms follow the SMILES beside them.

How the values were obtained:
Homo sapiens [1] = species on record: Homo sapiens; test: Inhibition of human C3bBb convertase assessed as C3 cleavage at 1 mM after 30 mins by 12% gel analysis
Method in brief: (§1)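 Native C3 convertase formed in situ: C3 (10 µg), human factor B (0.5 µg) and factor D (0.05 µg) incubated 30 min at 37 °C in 32 µL PBS pH 7.4 with 1 mM MgCl2 and 154 mM NaCl, plus buffer or inhibitor (0.25–1.0 mM). Cleavage of C3 to C3a read by SDS-PAGE, 2.5 µg C3/well on 7% gel and 5 µg C3/well on 12% gel.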

Homo sapiens [2] = species on record: Homo sapiens; test: Inhibition of human C3bBb convertase assessed as C3 cleavage at 1 mM after 30 mins by 7% gel analysis; method in brief: as §1
Homo sapiens [3] = species on record: Homo sapiens; test: Inhibition of human C3bBb convertase assessed as C3 cleavage after 30 mins by 12% gel analysis
Method in brief: (§2)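 Native convertase assembled in situ: C3 10 µg, factor B 0.5 µg and factor D 0.05 µg, 30 min at 37 °C in PBS pH 7.4 with 1 mM MgCl2 and 154 mM NaCl. Inhibitor at 0.25, 0.5 and 1.0 mM; leupeptin and PMSF at 1.0 mM as controls. C3 to C3a cleavage read on 7% or 12% gels.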

Complement factor B [4] = target: T1, Complement factor B (Homo sapiens, UniProt P00751); test: Inhibition of human C3 convertase assessed as C3a formation after 30 mins by 12% gel analysis
T1 sequence (P00751 whole entry): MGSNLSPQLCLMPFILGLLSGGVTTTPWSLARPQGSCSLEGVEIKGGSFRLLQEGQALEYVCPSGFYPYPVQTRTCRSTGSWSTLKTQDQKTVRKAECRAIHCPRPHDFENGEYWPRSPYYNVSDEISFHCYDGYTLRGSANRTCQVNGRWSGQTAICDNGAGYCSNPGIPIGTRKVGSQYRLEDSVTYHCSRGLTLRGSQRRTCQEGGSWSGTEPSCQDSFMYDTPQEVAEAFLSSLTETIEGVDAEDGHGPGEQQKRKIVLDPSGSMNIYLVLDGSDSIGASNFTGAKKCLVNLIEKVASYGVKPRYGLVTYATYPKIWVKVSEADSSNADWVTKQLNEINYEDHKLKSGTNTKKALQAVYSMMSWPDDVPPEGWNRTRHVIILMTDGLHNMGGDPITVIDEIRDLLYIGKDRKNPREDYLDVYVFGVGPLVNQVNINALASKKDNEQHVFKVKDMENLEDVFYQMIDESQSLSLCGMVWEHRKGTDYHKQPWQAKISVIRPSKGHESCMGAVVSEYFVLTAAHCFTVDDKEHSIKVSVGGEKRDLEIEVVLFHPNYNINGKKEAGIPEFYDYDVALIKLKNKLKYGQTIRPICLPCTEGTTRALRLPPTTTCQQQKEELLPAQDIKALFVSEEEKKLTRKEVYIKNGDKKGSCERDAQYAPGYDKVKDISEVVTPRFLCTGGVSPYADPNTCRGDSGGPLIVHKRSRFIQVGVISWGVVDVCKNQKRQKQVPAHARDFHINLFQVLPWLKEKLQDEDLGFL
Method in brief: (§3)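 Convertase (CVF.Bb) preformed from cobra venom factor 12 µg, factor B 8 µg and factor D 0.2 µg in PBS pH 7.4 with 1 mM MgCl2, 1 h at 37 °C, then diluted with PBS containing 20 mM EDTA. C3 10 µg plus convertase incubated 30 min at 37 °C in PBS pH 7.4 with buffer or inhibitor at 0.01–0.5 mM. C3a formation read on gels loaded with 2.5 µg C3/well (7%) or 5.0 µg (12%).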

Complement factor B [5] = target: T1, Complement factor B; test: Inhibition of human complement factor B at 100 uM
Method in brief: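 Competition format: 50 nM factor B with 100 µM inhibitor and Ac-SHLGLAR-pNA at 0.5, 2.5, 5 or 10 mM, in 100 mM glycine-HCl pH 9.5 at 37 °C. Absorbance increase followed at 405 nm.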

Complement factor B [6] = target: T1, Complement factor B; test: Inhibition of human complement factor B assessed as cleavage of C3 convertase to C3b at pH 10.2
Method in brief: (§4)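 Purified factor B 4 µg with C3 10 µg, 3 h at 37 °C in 100 mM glycine-HCl pH 10.2 with 154 mM NaCl. Buffer or inhibitor at 0.01, 0.1, 0.25 or 0.5 mM. C3 cleavage products resolved on 7% and 12% gels.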

Complement factor B [7] = target: T1, Complement factor B; test: Inhibition of human C3 convertase assessed as C3a formation after 30 mins by 7% gel analysis; method in brief: as §3
Complement factor B [8] = target: T1, Complement factor B; test: Inhibition of human complement factor B
Method in brief: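 Chromogenic assay: 50 nM factor B, 0.5 mM Ac-SHLGLAR-pNA, 100 mM glycine-HCl pH 9.5, 37 °C. Eleven inhibitor concentrations from 1 µM to 1 mM. pNA release monitored at 405 nm; buffer alone as positive control.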

[9] = Inhibition of trypsin mediated cleavage of AcSHLGLAR-pNA
Method in brief: (§5)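 Ac-SHLGLAR-pNA at 0.5 mM final in 10 mM Hepes, 10 mM Tris, 150 mM NaCl, 0.1% PEG, pH 7.4; 150 µL wells; read at 405 nm, 37 °C. Trypsin at 133 nM final, inhibitor at eleven 2-fold dilutions from 26.6 µM, in triplicate. Thrombin at 0.5 U per well, inhibitor at eleven 2-fold dilutions from 666 µM, in duplicate.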

Homo sapiens [10] = species on record: Homo sapiens; test: Inhibition of human C3bBb convertase assessed as C3 cleavage after 30 mins by 7% gel analysis; method in brief: as §2
Complement factor B [11] = target: T1, Complement factor B; test: Inhibition of human complement factor B assessed as […] at pH 10.2; method in brief: as §4
[12] = Inhibition of thrombin mediated cleavage of AcSHLGLAR-pNA; method in brief: as §5

Row | SMILES | Activity (Homo sapiens [1]) | Activity (Homo sapiens [2]) | Activity (Homo sapiens [3]) | Activity (Complement factor B [4]) | Activity (Complement factor B [5]) | Activity (Complement factor B [6]) | Activity (Complement factor B [7]) | pIC50 (Complement factor B [8]) | pIC50 [9] | Activity (Homo sapiens [10]) | Activity (Complement factor B [11]) | pIC50 [12]
1 | CC(=O)N[C@@H](CC(C)C)C(=O)N[C@@H](CC(C)C)C(=O)N[C@H](C=O)CCCNC(=N)N | inactive | inactive | – | – | – | – | – | – | – | – | – | –
2 | O=S(=O)(F)Cc1ccccc1 | inactive | inactive | – | – | – | – | – | – | – | – | – | –
3 | CC(=O)N[C@@H](CO)C(=O)N[C@@H](Cc1cnc[nH]1)C(=O)N[C@@H](CC(C)C)C(=O)NCC(=O)N[C@@H](CC(C)C)C(=O)N[C@@H](C)C(=O)N[C@H](C=O)CCCNC(=N)N (Ac-SHLGLAR-aldehyde) | – | – | Dose-dependent effect | Dose-dependent effect | Dose-dependent effect | Active | Dose-dependent effect | 4.72 | 3.15 | Dose-dependent effect | Dose-dependent effect | 4.62
